F508del corr = F508del CFTR correction, initial screen, CFBE line, single point | CFBE cells, YFP halide quenching; stimulated with forskolin plus potentiator P3; % fluorescence drop versus neutral controls | activity (quench increase), % at 7.58 µM | hit rate 0.36% among 350,000 | AID 720511, 2013;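 active means mean added fluorescence quench of at least 8% versus neutral control, with both replicates also reaching 8%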;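 further: cells transiently co-express mutant CFTR-F508del with the halide-sensitive YFP; corrector assay measuring rescue of mutant channel to the surface after 24 h compound exposure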
S100A4 MyoIIA = inhibitors of S100A4-myosin IIA peptide binding, primary screen, biochemical, fluorescence polarization, TAMRA-MyoIIA peptide; hit rate 0.14% among 360,000; inhibition, % at 10.7 µM;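 active means mean inhibition of at least 70% across replicates, with every replicate also reaching that level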
Target sequence (P26447 whole entry, looked up): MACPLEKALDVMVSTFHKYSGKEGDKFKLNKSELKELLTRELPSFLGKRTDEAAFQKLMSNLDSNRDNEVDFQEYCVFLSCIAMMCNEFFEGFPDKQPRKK
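Material: human S100A4 monomer with TAMRA-labelled myosin IIA peptide; buffer or medium: HEPES pH 7.2 with CaCl2, KCl, NaCl, DTT, Triton; compound dosing: one concentration per compound; schedule: 5 min incubation before reading; benchmarks: neutral control DMSO, positive control TFP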
Ecoli rRNA inh = reduced GFP signal of wild-type E. coli, primary screen, bacterial rRNA inhibitor project, GFP/RFP fluorescence, OD600, single point; GFP signal change (wild-type ribosome), % (concentration not given with the values); E. coli WT GFP vs humanized-ribosome RFP mutants, 24 h; active compounds read low; DMSO median 0, no signal -100; hit rate 1.6% among 350,000; AID 720706, 2013;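 active means significant combined selectivity score with lowered wild-type GFP, culture density cut under 30%, mutant RFP and density less affected; inactive means any of these conditions unmet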
SIRT5 inh = SIRT5 desuccinylase inhibitors, primary screen, biochemical, fluorescence imaging, single point, set 5; inhibition, % at 15 µM; Purified SirT5, succinyl-peptide AMC, trypsin-coupled fluorescence; NAD-dependent protein deacylase sirtuin-5, mitochondrial (Homo sapiens), Q9NXA8; hit rate 1.1% among 330,000; in the data active means inhibition above about 15%
Target sequence (Q9NXA8 whole entry, looked up): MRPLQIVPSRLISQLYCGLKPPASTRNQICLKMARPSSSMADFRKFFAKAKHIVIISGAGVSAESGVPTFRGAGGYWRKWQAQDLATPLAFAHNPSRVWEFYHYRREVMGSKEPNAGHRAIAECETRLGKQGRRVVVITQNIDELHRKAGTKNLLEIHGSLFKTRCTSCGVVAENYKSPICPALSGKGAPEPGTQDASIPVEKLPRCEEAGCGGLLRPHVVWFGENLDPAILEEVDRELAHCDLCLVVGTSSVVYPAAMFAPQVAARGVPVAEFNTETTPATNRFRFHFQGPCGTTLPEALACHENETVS
ERAP1 HTS inh = human ERAP1 aminopeptidase inhibitors, primary screen, biochemical, single point, plate reader; Endoplasmic reticulum aminopeptidase 1 (Homo sapiens), Q9NZ08; recombinant ERAP1, Leu-AMC fluorescence, 60 min; inhibition, % at 10.7 µM; hit rate 0.15% among 340,000;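 active means mean replicate inhibition of at least 30%, or all replicates individually reaching that 30% level; inactive means mean below 30% and not every replicate reaching it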
Hits are given with their value; – = inactive; · = not tested or not shown. This is a sample that favours compounds with a hit; in the whole collection about 3.1% have one here.

SMILES	F508del corr	S100A4 MyoIIA	Ecoli rRNA inh	SIRT5 inh	ERAP1 HTS inh
Cc1cc(C(=O)Nc2cccc3c2O[C@@H](CN(C)Cc2ccc(Oc4ccccc4)cc2)[C@H](C)CN([C@H](C)CO)C3=O)n(C)n1	–	–	–	22	–
Cc1ccccc1C(=O)N1CCc2c([nH]c3ccccc23)C1C(F)(F)F (stereo not given)	–	–	–	–	–
O=C(C[C@@H]1CC[C@H](NS(=O)(=O)c2ccc(F)cc2)[C@@H](CO)O1)NCCN1CCCCC1	–	–	–	–	–
COc1ccc(S(=O)(=O)N(C)C[C@@H]2OCCCC[C@H](C)Oc3ccc(NS(=O)(=O)c4ccc(F)cc4)cc3C(=O)N([C@@H](C)CO)C[C@H]2C)cc1	–	–	–	17	–
C/C=C/c1ccc([C@@H]2[C@H](CO)N(C(C)=O)C23CN(S(C)(=O)=O)C3)cc1	–	–	–	–	–
O=C(COc1ccc(-n2ccnc2)cc1)Nc1cccc(Cl)c1	–	–	–	23	–
O=C(NCCCN1CCOCC1)c1cc(S(=O)(=O)N2CCOCC2)c(Cl)cc1Cl	9.0	–	–	–	–
NCC(=O)NNC(=O)OCC1c2ccccc2-c2ccccc21	8.6	–	–	·	–
CCN(C[C@H]1N[C@@](CC)(C(=O)OC)[C@H]2C(=O)N(C)C(=O)[C@@H]12)C(=O)Nc1ccc(C(F)(F)F)cc1	–	–	-24.4	–	–
O=C(Nc1ccc(F)cc1)N1CCCCN2[C@H](CO)[C@H](c3ccc(C#Cc4ccccn4)cc3)[C@H]2C1	–	87	–	–	–
COc1ccc([C@H]2CC=CC[C@@H](C)Oc3ccccc3C(=O)N(C)[C@H](C(C)C)C(=O)N2)c(OC)c1 (mixture of isomers)	·	·	–	·	·
Nc1nc(-c2ccc(-c3ccccc3)cc2)cs1	–	–	-25	–	–
CN(C)CCCNC(=O)C[C@@H]1CC[C@@H]2[C@@H](COc3ccc(NC(=O)C4CCC4)cc3C(=O)N2C)O1	–	–	–	–	·
CCNC(=O)C[C@H]1CC[C@@H]2[C@H](COC[C@@H](O)CN2C(=O)c2cc(Cl)cc(Cl)c2)O1	–	–	–	–	–
C[C@H](CO)N1C[C@H](C)[C@H](CN(C)C(=O)Nc2ccccc2C(F)(F)F)OCc2cnnn2CCCC1=O	–	–	–	16	–
O=C(NCC1CC1)[C@@H]1[C@@H](CO)[C@@H]2Cn3c(cccc3=O)[C@H]1N2C(=O)c1ccccc1	–	–	–	–	–
Fc1ccc(-c2nnc(-c3ccc4ccccc4c3)o2)cc1	–	–	-6.9	·	–
CCCNC(=O)N1CC2(CN(S(=O)(=O)c3ccc(OC)cc3)C2)c2c(n(C)c3cc(OC)ccc23)[C@H]1CO	–	–	–	16.0	–
C[C@H]1CN([C@@H](C)CO)C(=O)c2cccc(NC(=O)c3ccncc3)c2O[C@H]1CN(C)S(C)(=O)=O	–	–	–	–	–
CCCC#Cc1ccc2c(c1)[C@@H]1[C@@H](CCN1S(=O)(=O)c1ccccc1OC)[C@@H](CO)N2	–	–	–	·	–
COc1ccc(NS(=O)(=O)c2ccc(N/N=C(\C)c3ccncc3)c([N+](=O)[O-])c2)cc1	·	–	-23.1	–	–
O=C(CCCCCn1c(=S)[nH]c2ccc(N3CCOCC3)cc2c1=O)NCc1ccc(Cl)cc1	–	–	-24.5	–	–
O=C(NCCN1C(=O)S/C(=C\c2ccc(OC(F)F)cc2)C1=O)[C@@H]1CCCN1C(=O)c1cccs1	·	–	·	–	–
C[C@@H]1CN([C@@H](C)CO)C(=O)Cc2cc(NC(=O)Nc3ccc(F)cc3)ccc2O[C@@H]1CN(C)S(=O)(=O)c1ccc(Cl)cc1	–	–	–	–	–
O=C(CSc1nnc(NC(=O)c2ccccc2C(=O)O)s1)Nc1ccccc1Cl	–	–	–	–	–
SMILES	F508del corr	S100A4 MyoIIA	Ecoli rRNA inh	SIRT5 inh	ERAP1 HTS inh
CCOC(=O)C1=CCN(S(=O)(=O)c2ccccc2Br)C1c1ccc(Cl)c(Cl)c1 (stereo not given)	–	–	–	25.0	–
C[C@H](CO)N1C[C@H](C)[C@H](CN(C)S(=O)(=O)c2cccc(F)c2)Oc2ncc(-c3cc4ccccc4o3)cc2C1=O	–	–	–	15	–
COC(=O)C1=NN(C(=O)c2ccc(Br)cc2)C(O)(C(C)(C)C)C1 (stereo not given)	–	–	-24	–	–
CCCc1[nH]n(-c2nc3ccccc3s2)c(=O)c1C=NCCCN(CC)CC	–	–	-22	–	–
CNC(=O)C[C@@H]1CC[C@H]2[C@@H](COc3ccc(NC(=O)c4cccs4)cc3C(=O)N2C)O1	–	·	–	·	·
Cc1noc(C)c1S(=O)(=O)Nc1ccc2c(c1)CC(=O)N([C@@H](C)CO)C[C@@H](C)[C@H](CN(C)Cc1ccncc1)O2	–	–	–	–	–
CC(C)CC#Cc1ccc2c(c1)O[C@@H](CN(C)C(=O)c1ccccc1)[C@H](C)CN([C@H](C)CO)S2(=O)=O	–	–	–	–	–
O=C(O)c1ccc(NS(=O)(=O)c2cccc(C(=O)Nc3ccc(Br)cc3)c2)cc1	–	–	-27	–	–
COc1ccccc1CNCC(=O)Nc1cc(S(=O)(=O)N2CCCCCC2)ccc1Cl	–	–	-31.1	–	–
Cc1ccc(C(=O)NCCC2=CCCCC2)cc1S(=O)(=O)N1CCCCC1	–	–	–	–	–
Cc1cccc(C)c1OCC(=O)OCC(=O)Nc1ccc(Cl)cn1	23	–	–	–	–
O=C(NCc1ccccc1Cl)c1cc(=O)[nH]c2ccccc12	–	–	–	–	48.3
Cc1ccc(C(=O)NC(=S)c2c(C)cc3ccccn23)cc1	–	–	-15	·	–
CCCN(Cc1nnc(-c2ccccc2Cl)o1)C(=O)c1cc(S(=O)(=O)N2CCOCC2)ccc1F	–	–	–	15	–
COc1ccc(NC(=O)N[C@@H]2CC[C@@H](CCNS(=O)(=O)c3cccc(Cl)c3)O[C@H]2CO)cc1	–	–	–	–	–
O=C1c2ccccc2C(=O)N1Cc1cnc(N2CCN(c3ccccc3)CC2)s1	11	–	-28	–	–
CCCNC(=O)[C@H]1[C@H](CO)[C@H]2Cn3c(cccc3=O)[C@@H]1N2CCC(F)(F)F	·	–	–	–	–
CO[C@@H](CN(C)C(=O)c1cnccn1)[C@@H](C)CN([C@@H](C)CO)S(=O)(=O)c1ccc(C)cc1	–	–	–	–	–
CC1CCN(Cc2cc(=O)oc3cc4c(cc23)CCCC4)CC1	–	–	–	–	–
C=CCn1c(SCC(=O)c2ccc(O)c(O)c2)nnc1-c1cccc(Cl)c1	–	–	–	–	–
C[C@@H]1CCCCO[C@H](CN(C)Cc2ccncc2)[C@H](C)CN([C@@H](C)CO)C(=O)c2cc(NS(C)(=O)=O)ccc2O1	–	–	–	–	–
O=C(Nc1ccc(C(F)(F)F)cc1)N[C@@H]1CC[C@@H](CC(=O)N2CCCCC2)O[C@H]1CO	–	–	–	–	–
COc1ccc(C2CC(=O)Oc3cc(C)c(Cl)cc32)cc1 (stereo not given)	–	–	–	–	–
